Data on ten compounds can be found in ChEMBL document CHEMBL1177712, “Synthesis and characterization of in vitro and in vivo profiles of hydroxybupropion analogues: aids to smoking cessation” (J Med Chem, 2010).

Active and inactive are the calls of the source.

Series [1] has as its system Mus musculus. Description: Toxicity in sc dosed ICR mouse assessed occurrence of sedation. Format: organism-based. The note with it: in vivo.
The target in series [2] is Neuronal acetylcholine receptor; alpha4/beta4 (Homo sapiens, UniProt P30926+P43681). Description: Agonist activity at alpha4beta4 nicotinic receptor in human SH-EP1 cells assessed as induction of radiolabeled Rb+ influx at 0.005 to 100 uM by liquid scintillation counting. Format: functional, cell-based. A digest of the protocol:
(§1)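 Cells were labelled with ⁸⁶Rb⁺ for at least 4 h, then exposed for 5 min in efflux buffer (pH 7.4) to test ligand alone at ~5 nM to 100 μM. The lines were TE671/RD (muscle α1β1γδ), SH-SY5Y (α3β4*) and transfected SH-EP1-hα4β2 or -hα4β4. Efflux was Cerenkov-counted. Non-specific efflux was subtracted, and results were normalized to specific efflux from carbamylcholine (1 mM; 3 mM for SH-SY5Y).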

Series [3] deals with Mus musculus. As to the kind of experiment: Toxicity in sc dosed ICR mouse assessed occurrence of convulsion. Conditions: in vivo. Format: organism-based.
Series [4] concerns Mus musculus. Description: Smoke cessation activity in sc dosed ICR mouse assessed as inhibition of nicotine-induced hypothermia administered 15 mins before nicotine challenge measured after 30 mins of nicotine infusion. The class given is functional, organism-based. A digest of the protocol: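 Male ICR mice (20–25 g) were pretreated with test drug or saline 15 min before nicotine at 2.5 mg/kg sc. Rectal temperature was taken before and 30 min after nicotine, and the change was calculated. Room temperature was 21–24 °C. AD₅₀ came from at least four doses, with at least 8 mice per dose.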

The subject of series [5] is Mus musculus. Description: Smoke cessation activity in sc dosed ICR mouse assessed as inhibition of nicotine-induced increase in locomotor activity administered 15 mins before nicotine challenge measured after 5 mins of nicotine infusion. Format: functional, organism-based.
Series [6] deals with Mus musculus. As to the kind of experiment: Smoke cessation activity in sc dosed ICR mouse assessed as inhibition of nicotine-induced antinociception administered 15 mins before nicotine challenge measured after 5 mins of nicotine infusion by tail-flick assay. Format: functional, organism-based. Summed up: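 Radiant-heat tail-flick latency was read 5 min later (10 s cutoff; baseline 2–4 s) and expressed as %MPE. AD₅₀ came from at least four doses, with at least 8 mice per dose.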
For orientation: In hot-plate and tail-flick tests a longer latency is read as antinociception.

Series [7] has as its system Mus musculus. Description: Smoke cessation activity in sc dosed ICR mouse assessed as inhibition of nicotine-induced antinociception administered 15 mins before nicotine challenge measured after 5 mins of nicotine infusion by hotplate assay. Format: functional, organism-based. Summed up: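 Male ICR mice (20–25 g) were pretreated with saline or test drug 15 min before nicotine at 2.5 mg/kg sc. They were tested 5 min later on a 55 °C hot plate (40 s cutoff), and the result was expressed as %MPE. AD₅₀ came from at least four doses, with at least 8 mice per dose.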

For series [8], the target named is Neuronal acetylcholine receptor; alpha4/beta2 (Homo sapiens, UniProt P17787+P43681). Description: Agonist activity at alpha4beta2 nicotinic receptor in human SH-EP1 cells assessed as induction of radiolabeled Rb+ influx at 0.005 to 100 uM by liquid scintillation counting. The class given is functional, cell-based. A digest of the protocol:
as §1

For `COc1ccc([C@]2(O)OCC(C)(C)N[C@H]2C)cc1`, the Activity entry in the series on Mus musculus [1] and in the series on Mus musculus [3] was “Non-toxic” each time. The outcome in series [2] and in series [8] was inactive. In addition, the IC50 was above 15 mg/kg with Mus musculus [4], above 15 mg/kg in the series with Mus musculus [5], 0.019 mg/kg in the series on Mus musculus [6] and above 15 mg/kg with Mus musculus [7].
In the case of `C[C@@H]1N(C)C(C)(C)CO[C@@]1(O)c1ccc(Cl)cc1`, the Activity entry in the series on Mus musculus [1] and in the series with Mus musculus [3] was “Non-toxic” throughout. The outcome in series [2] and in series [8] was inactive. Also, the IC50 in the series on Mus musculus [4] is above 15 mg/kg; in the series on Mus musculus [5] it was above 15 mg/kg; with Mus musculus [6] it was 0.32 mg/kg; in the series with Mus musculus [7] it was above 15 mg/kg.
Regarding `C[C@@H]1N(C)C(C)(C)CO[C@@]1(O)c1cccc(Cl)c1`, the Activity entry in the series with Mus musculus [1] and in the series with Mus musculus [3] was “Non-toxic” each time. Further, the outcome in series [2] and in series [8] was inactive. Further, the IC50 in the series on Mus musculus [4] is above 15 mg/kg; with Mus musculus [5], above 15 mg/kg; in the series on Mus musculus [6] it was 0.016 mg/kg; in the series with Mus musculus [7] it was above 15 mg/kg.
For `CC(NC(C)(C)C)C(=O)c1cccc(Cl)c1` (racemic) [BUPROPION], the Activity entry in the series with Mus musculus [1] and in the series on Mus musculus [3] was “Non-toxic” in each case. The IC50 in the series with Mus musculus [4] stood at 9.2 mg/kg; with Mus musculus [7], 15 mg/kg.
Turning to `C[C@@H]1NC(C)(C)CO[C@@]1(O)c1cc(F)cc(F)c1`, the Activity entry in the series on Mus musculus [1] and in the series on Mus musculus [3] was “Non-toxic” throughout. The outcome in series [2] and in series [8] was inactive. Further, the IC50 is above 15 mg/kg with Mus musculus [4], above 15 mg/kg with Mus musculus [5], 0.0056 mg/kg in the series with Mus musculus [6] and above 15 mg/kg in the series on Mus musculus [7].
With `C[C@@H]1NC(C)(C)CO[C@@]1(O)c1ccc(Cl)cc1`, the Activity entry in the series on Mus musculus [1] and with Mus musculus [3] was “Non-toxic” in each case. Further, the outcome in series [2] and in series [8] was inactive. Besides, the IC50 in the series on Mus musculus [4] is above 15 mg/kg; in the series with Mus musculus [5], above 15 mg/kg; with Mus musculus [6] it was 0.019 mg/kg; with Mus musculus [7], above 15 mg/kg.
Consider `C[C@@H]1NC(C)(C)CO[C@@]1(O)c1ccc(-c2ccccc2)cc1`, for which the Activity result with Mus musculus [1] and with Mus musculus [3] was “Non-toxic” in each case. Besides, the IC50 in the series on Mus musculus [4] is above 15 mg/kg; with Mus musculus [5], above 15 mg/kg; in the series on Mus musculus [6] it was 0.021 mg/kg; with Mus musculus [7] it was above 15 mg/kg.
For the compound `C[C@@H]1NC(C)(C)CO[C@@]1(O)c1cccc(Cl)c1` [RADAFAXINE], the Activity entry in the series with Mus musculus [1] and in the series with Mus musculus [3] was “Non-toxic” in each case. The values for the IC50 with Mus musculus [5], with Mus musculus [6] and with Mus musculus [7] were 0.9 mg/kg, 0.2 mg/kg and 1 mg/kg, respectively.
As to `C[C@@H]1NC(C)(C)CO[C@@]1(O)c1cccc(Br)c1`, the Activity entry with Mus musculus [1] and in the series with Mus musculus [3] was “Non-toxic” throughout. Also, the outcome in series [2] and in series [8] was inactive. In addition, the IC50 in the series with Mus musculus [4] was 1.7 mg/kg; in the series with Mus musculus [5], 2.6 mg/kg; in the series with Mus musculus [6], 0.16 mg/kg; in the series on Mus musculus [7] it was 4.3 mg/kg.
For `C[C@H]1NC(C)(C)CO[C@]1(O)c1cccc(Cl)c1`, the Activity result in the series on Mus musculus [1] and with Mus musculus [3] was “Non-toxic” in each case. Besides, the IC50 with Mus musculus [4] is above 15 mg/kg; in the series on Mus musculus [5] it was above 15 mg/kg; in the series on Mus musculus [6], 2.5 mg/kg; in the series on Mus musculus [7], 10.3 mg/kg.
